Here are results for 1 compound from ChEMBL document CHEMBL1649161, “Pharmacokinetics of EDP-420 after ascending single oral doses in healthy adult volunteers” (Antimicrob Agents Chemother, 2009).

Values after ≈ are worked out from the molar mass of the structure shown.

The nature of data set [1]: AUC (0 to infinity) in healthy human plasma at 400 mg, po administered as single dose measured after 120 hrs. The class given is ADME, organism-based. The arrangement: dose 400 mg, route oral, time infinity. The gist of the method: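 Healthy adults (6 per dose group) received a single oral suspension after an 8-h fast, with food withheld 4 h. EDTA blood was drawn predose to 120 h. Plasma was protein-precipitated with ACN and assayed by LC-MS/MS (clarithromycin internal standard; range 1–1,000 ng/ml). AUC0-last was computed by linear-up/log-down trapezoid; AUC0-∞ added Clast/λz. Values are noncompartmental means.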

A short description of data set [2]: Apparent oral clearance in healthy human plasma at 800 mg, po administered as single dose measured after 120 hrs. The class given is ADME, organism-based. Put shortly: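 Single oral suspension dose in fasted healthy adults (6 per group). Plasma was collected to 120 h and measured by LC-MS/MS (1–1,000 ng/ml). Apparent oral clearance was dose divided by AUC0-∞ (noncompartmental, linear-up/log-down trapezoid extrapolated with Clast/λz); the mean was reported.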

Data set [3] can be described thus: Renal clearance in healthy human assessed as cumulative fraction excreted unchanged in urine at 1200 mg, po administered as single dose measured after 48 hrs. As to conditions: read-out: Fraction Recovered in urine. The class given is ADME, organism-based. The gist of the method:
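After a single oral fasted suspension dose in healthy adults (6 per group), urine was collected in intervals to 48 h and measured by LC-MS/MS. fe0-48 = Ae0-48 (summed interval volume × concentration) / dose × 100%; the mean was reported.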

The subject of another data set is Legionella sp. Briefly: Antimicrobial activity against Legionella sp. The class given is functional.

As usually defined, the AUC(0-inf) is total exposure, with the tail of the curve extrapolated. The low end stands for low exposure, the high end for high exposure. One may read the CL/F as clearance divided by bioavailability, as obtained after extravascular dosing. For orientation: MIC90 means an inhibitory concentration at the 90% level, which refers to growth in some studies and to a panel of isolates in others. High values mean weaker potency, low ones greater potency. `CC[C@H]1OC(=O)[C@H](C)C(=O)[C@H](C)[C@@H](O[C@@H]2O[C@H](C)C[C@H](N(C)C)[C@H]2O)[C@@]2(C)C[C@@H](C)/C(=N\C(C)=O)[C@H](C)[C@@H](OC/C(=N\OCc3ccc(-n4cccn4)nc3)CO2)[C@]1(C)O` [MODITHROMYCIN] registered an AUC(0-inf) in data set [1] of 14400 ng·h/mL. The CL/F in data set [2] was 393 mL/min. Moreover, the dose excreted at 48 h in data set [3] came to 5.84%. This compound also returned an MIC90 with Legionella sp. of 0.031 µg/mL (≈ 0.0369 µM).
